According to ChEMBL document CHEMBL1142626, “Insecticidal and mutagenic evaluation of two annonaceous acetogenins” (J Nat Prod, 2000):

What was measured:
Salmonella typhimurium [1] = experiment: Mutagenic activity in Salmonella Typhimurium TA98 assessed as number of revertants at 50 ug/plate in presence of Wistar rat S9 liver homogenate; type: toxicity, organism-based, Liver S9 fraction; conditions: salmonella enterica subsp. enterica serovar typhimurium
Procedure, shortened: (§1)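 Salmonella/microsome plate test (Ames) in strain TA98, with genetic markers and spontaneous revertant counts verified routinely. Run with and without S9 mix, the S9 being liver postmitochondrial supernatant from male Wistar rats of about 200 g. Doses ran from 0.01 to 100 µg/plate. Revertants are the mean of triplicate plates with standard error. Positive controls were 0.5 µg 4-nitroquinoline-N-oxide without S9 and 15 µg 2-aminoanthracene with S9.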

Salmonella typhimurium [2] = experiment: Mutagenic activity in Salmonella Typhimurium TA100 assessed as number of revertants at 100 ug/plate in presence of Wistar rat S9 liver homogenate; type: toxicity, organism-based, Liver S9 fraction; conditions: salmonella enterica subsp. enterica serovar typhimurium
Procedure, shortened: (§2)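 Salmonella/microsome plate test, with or without S9 from livers of male Wistar rats (~200 g). Strain markers and spontaneous revertant counts were routinely verified. Revertants are reported as mean ± standard error of triplicate plates. Strain-specific positive controls were used, with 2-aminoanthracene for all strains when S9 was present.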

Salmonella typhimurium [3] = experiment: Mutagenic activity in Salmonella Typhimurium TA102 assessed as number of revertants at 100 ug/plate in presence of Wistar rat S9 liver homogenate; type: toxicity, organism-based, Liver S9 fraction; conditions: salmonella enterica subsp. enterica serovar typhimurium; procedure, shortened: as §2
Myzus persicae [4] = experiment: Antifeedant effect against Myzus persicae assessed as inhibition index at 100 ug/cm2 relative to control; type: functional; parameters: scale not given: the % may be the effect or the level left
Procedure, shortened: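 Choice settling test on apterous adult M. persicae: 20 boxes of 10 aphids per treatment. Settling inhibition %SI = [1 − (%aphids on treated/%aphids on control surface)] × 100.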

Myzus persicae [5] = experiment: Insecticidal activity against Myzus persicae assessed as increase in mortality at 50 ug/cm2 observed daily for 4 days; type: functional, organism-based
Procedure, shortened: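 No-choice test: 20 boxes, each with five same-age apterous adult M. persicae (100 insects). Nymphs produced in the first 48 h were separated from adults and kept in similarly treated boxes. Both were observed daily for 4 days for mortality. Analysed by contingency tables and LSD test.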

Salmonella typhimurium [6] = experiment: Mutagenic activity in Salmonella Typhimurium TA100 assessed as number of revertants at 10 ug/plate in absence of Wistar rat S9 liver homogenate; type: toxicity, organism-based; conditions: salmonella enterica subsp. enterica serovar typhimurium; procedure, shortened: as §2
Salmonella typhimurium [7] = experiment: Mutagenic activity in Salmonella Typhimurium TA100 assessed as number of revertants at 1 ug/plate in presence of Wistar rat S9 liver homogenate; type: toxicity, organism-based, Liver S9 fraction; conditions: salmonella enterica subsp. enterica serovar typhimurium; procedure, shortened: as §2
Salmonella typhimurium [8] = experiment: Mutagenic activity in Salmonella Typhimurium TA102 assessed as number of revertants at 20 ug/plate in absence of Wistar rat S9 liver homogenate; type: toxicity, organism-based; conditions: salmonella enterica subsp. enterica serovar typhimurium; procedure, shortened: as §2
Salmonella typhimurium [9] = experiment: Mutagenic activity in Salmonella Typhimurium TA98 assessed as number of revertants at 10 ug/plate in absence of Wistar rat S9 liver homogenate; type: toxicity, organism-based; conditions: salmonella enterica subsp. enterica serovar typhimurium; procedure, shortened: as §2
Salmonella typhimurium [10] = experiment: Mutagenic activity in Salmonella Typhimurium TA98 assessed as number of revertants at 20 ug/plate in absence of Wistar rat S9 liver homogenate; type: toxicity, organism-based; conditions: salmonella enterica subsp. enterica serovar typhimurium; procedure, shortened: as §1
Spodoptera littoralis [11] = experiment: Antifeedant effect against Spodoptera littoralis L6 larvae assessed as relative consumption rate at 10 ug, po after 72 hrs; type: functional
Procedure, shortened: (§3)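 Preweighed, newly emerged S. littoralis L6 larvae (20 per experiment) were orally cannulated with 10 µg in 2 µL DMSO; controls got solvent alone. Relative consumption and growth rates were calculated at 72 h on a dry-weight basis. Log-transformed weights were analysed by ANOVA with LSD tests.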

Salmonella typhimurium [12] = experiment: Mutagenic activity in Salmonella Typhimurium TA102 assessed as number of revertants at 100 ug/plate in absence of Wistar rat S9 liver homogenate; type: toxicity, organism-based; conditions: salmonella enterica subsp. enterica serovar typhimurium; procedure, shortened: as §2
Salmonella typhimurium [13] = experiment: Mutagenic activity in Salmonella Typhimurium TA100 assessed as number of revertants at 20 ug/plate in presence of Wistar rat S9 liver homogenate; type: toxicity, organism-based, Liver S9 fraction; conditions: salmonella enterica subsp. enterica serovar typhimurium; procedure, shortened: as §2
Spodoptera littoralis [14] = experiment: Antifeedant effect against Spodoptera littoralis L6 larvae assessed as relative growth rate at 10 ug, po after 72 hrs; type: functional; procedure, shortened: as §3
Salmonella typhimurium [15] = experiment: Mutagenic activity in Salmonella Typhimurium TA100 assessed as number of revertants at 0.1 ug/plate in absence of Wistar rat S9 liver homogenate; type: toxicity, organism-based; conditions: salmonella enterica subsp. enterica serovar typhimurium; procedure, shortened: as §2
Salmonella typhimurium [16] = experiment: Mutagenic activity in Salmonella Typhimurium TA102 assessed as number of revertants at 20 ug/plate in presence of Wistar rat S9 liver homogenate; type: toxicity, organism-based, Liver S9 fraction; conditions: salmonella enterica subsp. enterica serovar typhimurium; procedure, shortened: as §2
Salmonella typhimurium [17] = experiment: Mutagenic activity in Salmonella Typhimurium TA98 assessed as number of revertants at 100 ug/plate in absence of Wistar rat S9 liver homogenate; type: toxicity, organism-based; conditions: salmonella enterica subsp. enterica serovar typhimurium; procedure, shortened: as §1
Salmonella typhimurium [18] = experiment: Mutagenic activity in Salmonella Typhimurium TA102 assessed as number of revertants at 0.01 ug/plate in presence of Wistar rat S9 liver homogenate; type: toxicity, organism-based, Liver S9 fraction; conditions: salmonella enterica subsp. enterica serovar typhimurium; procedure, shortened: as §2
Salmonella typhimurium [19] = experiment: Mutagenic activity in Salmonella Typhimurium TA98 assessed as number of revertants at 100 ug/plate in presence of Wistar rat S9 liver homogenate; type: toxicity, organism-based, Liver S9 fraction; conditions: salmonella enterica subsp. enterica serovar typhimurium; procedure, shortened: as §1
Salmonella typhimurium [20] = experiment: Mutagenic activity in Salmonella Typhimurium TA98 assessed as number of revertants at 0.01 ug/plate in absence of Wistar rat S9 liver homogenate; type: toxicity, organism-based; conditions: salmonella enterica subsp. enterica serovar typhimurium; procedure, shortened: as §2
Salmonella typhimurium [21] = experiment: Mutagenic activity in Salmonella Typhimurium TA98 assessed as number of revertants at 0.1 ug/plate in presence of Wistar rat S9 liver homogenate; type: toxicity, organism-based, Liver S9 fraction; conditions: salmonella enterica subsp. enterica serovar typhimurium; procedure, shortened: as §2
[22] = test system: Leptinotarsa decemlineata; experiment: Insecticidal activity against Leptinotarsa decemlineata assessed as mortality at 5 ug by hemolymph injection after 72 hrs; type: functional
Procedure, shortened: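 Adult L. decemlineata (20 beetles) were injected with 5 µg in DMSO through the metepimeron suture of the thorax. Beetles were kept on potato leaves. Symptoms and mortality were recorded up to 3 days, analysed by contingency tables and Abbott-corrected.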

Salmonella typhimurium [23] = experiment: Mutagenic activity in Salmonella Typhimurium TA100 assessed as number of revertants at 20 ug/plate in absence of Wistar rat S9 liver homogenate; type: toxicity, organism-based; conditions: salmonella enterica subsp. enterica serovar typhimurium; procedure, shortened: as §2
[24] = test system: Leptinotarsa decemlineata; experiment: Antifeedant effect against Leptinotarsa decemlineata assessed as feeding reduction at 10 ug/cm2; type: functional, organism-based
Procedure, shortened: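 Choice test on leaf disks using adult L. decemlineata or newly emerged fifth-instar S. littoralis larvae. Five to 10 plates per treatment, three insects each. Uneaten leaf-disk area was measured by scanner. %FR = [1 − (treatment/control consumption)] × 100 per arena. Where FR exceeded 50%, EC50 was taken from linear regression of %FR on log dose.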

Structure (SMILES): CCCCCC[C@H](O)CCC[C@H](O)[C@H]1CC[C@H]([C@H]2CC[C@H]([C@H](O)CCCCCCCCCCCCC3=C[C@H](C)OC3=O)O2)O1 [SQUAMOCIN]
- Activity (Salmonella typhimurium [1]): 36
- Activity (Salmonella typhimurium [2]): 102
- Activity (Salmonella typhimurium [3]): 88
- Activity (Myzus persicae [4]): <40%
- Activity (Myzus persicae [5]): Non-toxic
- Activity (Salmonella typhimurium [6]): 69
- Activity (Salmonella typhimurium [7]): 138
- Activity (Salmonella typhimurium [8]): 98
- Activity (Salmonella typhimurium [9]): 18
- Activity (Salmonella typhimurium [10]): 13
- Activity (Spodoptera littoralis [11]): 20.35 mg
- Activity (Salmonella typhimurium [12]): 80
- Activity (Salmonella typhimurium [13]): 135
- Activity (Spodoptera littoralis [14]): 3.36 mg
- Activity (Salmonella typhimurium [15]): 140
- Activity (Salmonella typhimurium [16]): 139
- Activity (Salmonella typhimurium [17]): 6
- Activity (Salmonella typhimurium [18]): 414
- Activity (Salmonella typhimurium [19]): 31
- Activity (Salmonella typhimurium [20]): 27
- Activity (Salmonella typhimurium [21]): 39
- Activity [22]: 92.18%
- Activity (Salmonella typhimurium [23]): 68
- Activity [24]: Toxic
